Source: ChEMBL document CHEMBL1629614, “Inhibition of methionyl-tRNA synthetase by REP8839 and effects of resistance mutations on enzyme activity” (Antimicrob Agents Chemother, 2009)
In brackets after ≈: the same amount, converted by molar mass.

Experiments:
Staphylococcus aureus [1] = test: Antimicrobial activity against Staphylococcus aureus expressing MetRS G223C mutant; format: functional
[2] = Inhibition of human cytoplasmic MetRS
Summary of the method: (§1)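 tRNA aminoacylation with scintillation proximity detection. Purified MetRS in 40 mM Tris-HCl pH 8.0, 10 mM Mg acetate, 2.5 mM ATP, 80 mM KCl, 2.5 mM DTT, BSA, [3H]methionine (7 μM Met), 1 μg/ml crude E. coli tRNA. Human enzymes had 0.2–0.6 mM spermine, and substrate, Mg and enzyme levels were optimized per ortholog. Inhibitor was a DMSO serial dilution, 1 μM to 0.05 nM (final), 8% DMSO final, 30 min at room temperature. Reactions were EDTA-stopped, and charged tRNA was captured on polylysine YSi beads at pH 2.0. IC50 came from a four-parameter logistic fit versus DMSO control.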

[3] = Inhibition of human mitochondrial MetRS; summary of the method: as §1
Staphylococcus aureus [4] = test: Antimicrobial activity against Staphylococcus aureus expressing MetRS gene; format: functional
Methionine--tRNA ligase [5] = target: Methionine--tRNA ligase (Staphylococcus aureus subsp. aureus MW2, UniProt Q8NY00, I238F/I57N); test: Inhibition of Staphylococcus aureus MetRS I57N I238F mutant
Methionine--tRNA ligase [6] = target: Methionine--tRNA ligase (Staphylococcus aureus subsp. aureus MW2, UniProt Q8NY00, G54S); test: Inhibition of Staphylococcus aureus MetRS G54S mutant
Staphylococcus aureus [7] = test: Antimicrobial activity against Staphylococcus aureus expressing MetRS I57N G54S mutant; format: functional
Methionine--tRNA ligase [8] = target: Methionine--tRNA ligase (Staphylococcus aureus subsp. aureus MW2, UniProt Q8NY00, G223C); test: Inhibition of Staphylococcus aureus MetRS G223C mutant
Summary of the method: (§2)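 Purified recombinant S. aureus MetRS (mutant, expressed in E. coli) was tested by ATP:PPi exchange with [32P]PPi, using 125 mM methionine and 100 μM ATP so that the IC50 sits above enzyme concentration. Inhibitor was in DMSO (8% final), over 1 μM to 0.05 nM. A sigmoidal fit gave the IC50, and Ki = IC50/[(1+[Met]/KmMet)(1+KmATP/[ATP])], with KmMet taken at that ATP level.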

Staphylococcus aureus [9] = test: Antimicrobial activity against Staphylococcus aureus expressing MetRS V108M mutant; format: functional
Methionine--tRNA ligase [10] = target: Methionine--tRNA ligase (Staphylococcus aureus subsp. aureus MW2, UniProt Q8NY00, A247E); test: Inhibition of Staphylococcus aureus MetRS A247E mutant; summary of the method: as §2
Staphylococcus aureus [11] = test: Antimicrobial activity against Staphylococcus aureus expressing MetRS I57N I238F mutant; format: functional
Streptococcus pneumoniae [12] = test: Antimicrobial activity against Streptococcus pneumoniae expressing MetRS1 gene; format: functional
Methionine--tRNA ligase [13] = target: Methionine--tRNA ligase (Staphylococcus aureus subsp. aureus MW2, UniProt Q8NY00, I57N/V242F); test: Inhibition of Staphylococcus aureus MetRS I57N V242F mutant
[14] = Inhibition of Escherichia coli MetRS; summary of the method: as §1
Methionine--tRNA ligase [15] = target: Methionine--tRNA ligase (Staphylococcus aureus subsp. aureus MW2, UniProt Q8NY00, G54S/I57N); test: Inhibition of Staphylococcus aureus MetRS I57N G54S mutant
Escherichia coli = test: Antimicrobial activity against Escherichia coli expressing MetRS gene; format: functional
Staphylococcus aureus [16] = test: Antimicrobial activity against Staphylococcus aureus expressing MetRS L213W mutant; format: functional
[17] = Inhibition of Staphylococcus aureus MetRS; summary of the method: as §1
Methionine--tRNA ligase [18] = target: Methionine--tRNA ligase (Staphylococcus aureus subsp. aureus MW2, UniProt Q8NY00, L213W); test: Inhibition of Staphylococcus aureus MetRS L213W mutant; summary of the method: as §2
Staphylococcus aureus [19] = test: Antimicrobial activity against Staphylococcus aureus expressing MetRS G54A A64P mutant; format: functional
Methionine--tRNA ligase [20] = target: Methionine--tRNA ligase (Staphylococcus aureus subsp. aureus MW2, UniProt Q8NY00, I57N); test: Inhibition of Staphylococcus aureus MetRS I57N mutant; summary of the method: as §2
Staphylococcus aureus [21] = test: Antimicrobial activity against Staphylococcus aureus expressing MetRS I57N V242F mutant; format: functional
Methionine--tRNA ligase [22] = target: Methionine--tRNA ligase (Staphylococcus aureus subsp. aureus MW2, UniProt Q8NY00, A247E/I57N); test: Inhibition of Staphylococcus aureus MetRS I57N A247E mutant
Staphylococcus aureus [23] = test: Antimicrobial activity against Staphylococcus aureus expressing MetRS I57N A247E mutant; format: functional
Haemophilus influenzae = test: Antimicrobial activity against Haemophilus influenzae expressing MetRS gene; format: functional
Streptococcus pneumoniae [24] = test: Antimicrobial activity against Streptococcus pneumoniae expressing MetRS2 gene; format: functional
Staphylococcus aureus [25] = test: Antimicrobial activity against Staphylococcus aureus expressing MetRS I57N mutant; format: functional
Staphylococcus aureus [26] = test: Antimicrobial activity against Staphylococcus aureus expressing MetRS G54S mutant; format: functional
[27] = Inhibition of Streptococcus pneumoniae MetRS2; summary of the method: as §1
A549 = test: Cytotoxicity against human A549 cells by MTT assay; format: cell-based
Methionine--tRNA ligase [28] = target: Methionine--tRNA ligase (Staphylococcus aureus subsp. aureus MW2, UniProt Q8NY00, A64P/G54A); test: Inhibition of Staphylococcus aureus MetRS G54A A64P mutant
[29] = Inhibition of Streptococcus pneumoniae MetRS1; summary of the method: as §1
Staphylococcus aureus [30] = test: Antimicrobial activity against Staphylococcus aureus expressing MetRS A247E mutant; format: functional
Methionine--tRNA ligase [31] = target: Methionine--tRNA ligase (Staphylococcus aureus subsp. aureus MW2, UniProt Q8NY00, V108M); test: Inhibition of Staphylococcus aureus MetRS V108M mutant; summary of the method: as §2
Methionine--tRNA ligase [32] = target: T1, Methionine--tRNA ligase (Haemophilus influenzae (strain ATCC 51907 / DSM 11121 / KW20 / Rd), UniProt P43828); test: Inhibition of Haemophilus influenzae MetRS; summary of the method: as §1
T1 sequence (P43828 whole entry): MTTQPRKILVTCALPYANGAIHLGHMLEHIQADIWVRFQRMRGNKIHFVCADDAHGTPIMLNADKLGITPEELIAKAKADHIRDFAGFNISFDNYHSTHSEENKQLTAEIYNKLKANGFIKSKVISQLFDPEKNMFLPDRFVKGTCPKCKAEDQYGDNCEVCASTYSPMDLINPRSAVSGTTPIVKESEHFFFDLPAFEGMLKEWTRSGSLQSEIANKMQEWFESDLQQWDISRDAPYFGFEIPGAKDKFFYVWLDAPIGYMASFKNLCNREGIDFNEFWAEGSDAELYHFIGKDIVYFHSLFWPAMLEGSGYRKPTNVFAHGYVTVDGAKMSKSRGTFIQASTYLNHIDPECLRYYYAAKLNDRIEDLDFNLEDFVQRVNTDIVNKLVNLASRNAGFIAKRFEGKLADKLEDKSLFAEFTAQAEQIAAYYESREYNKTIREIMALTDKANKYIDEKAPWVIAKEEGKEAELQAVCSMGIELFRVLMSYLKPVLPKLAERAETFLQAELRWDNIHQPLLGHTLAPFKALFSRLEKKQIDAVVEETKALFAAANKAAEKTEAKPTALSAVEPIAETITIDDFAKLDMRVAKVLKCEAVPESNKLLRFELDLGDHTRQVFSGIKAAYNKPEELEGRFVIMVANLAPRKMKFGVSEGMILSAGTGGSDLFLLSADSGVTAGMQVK

[33] = Cytotoxicity against rat H42E cells by MTT assay; format: cell-based

For `C=C(F)c1sc(CNCCCNc2cc(=O)c3ccccc3[nH]2)c(C)c1Br` [BEDEROCIN], the MIC (Staphylococcus aureus [1]) was 8 µg/mL (≈ 17.8 µM), the Ki [2] was greater than 20 µM and the Ki [3] was 23 nM. It also gave an MIC (Staphylococcus aureus [4]) of 0.12 µg/mL (≈ 0.266 µM), a Ki (Methionine--tRNA ligase [5]) of 350 nM and a Ki (Methionine--tRNA ligase [6]) of 85 nM. For the same compound, the MIC (Staphylococcus aureus [7]) was 32 µg/mL (≈ 71.1 µM), the Ki (Methionine--tRNA ligase [8]) was 0.51 nM and the MIC (Staphylococcus aureus [9]) was 8 µg/mL (≈ 17.8 µM). The Ki (Methionine--tRNA ligase [10]) was 0.06 nM, the MIC (Staphylococcus aureus [11]) was 32 µg/mL (≈ 71.1 µM) and the MIC (Streptococcus pneumoniae [12]) was 0.12 µg/mL (≈ 0.266 µM). It also gave a Ki (Methionine--tRNA ligase [13]) of 15 nM, a Ki [14] of 10 nM and a Ki (Methionine--tRNA ligase [15]) of 900 nM. For the same compound, the MIC (Escherichia coli) was 16 µg/mL (≈ 35.5 µM), the MIC (Staphylococcus aureus [16]) was 2 µg/mL (≈ 4.44 µM) and the Ki [17] was 0.01 nM. It also gave a Ki (Methionine--tRNA ligase [18]) of 0.04 nM, an MIC (Staphylococcus aureus [19]) of 32 µg/mL (≈ 71.1 µM) and a Ki (Methionine--tRNA ligase [20]) of 0.08 nM. It also gave an MIC (Staphylococcus aureus [21]) of 32 µg/mL (≈ 71.1 µM), a Ki (Methionine--tRNA ligase [22]) of 60 nM and an MIC (Staphylococcus aureus [23]) of 32 µg/mL (≈ 71.1 µM). It also gave an MIC (Haemophilus influenzae) greater than 64 µg/mL, an MIC (Streptococcus pneumoniae [24]) of 32 µg/mL (≈ 71.1 µM) and an MIC (Staphylococcus aureus [25]) of 8 µg/mL (≈ 17.8 µM). For the same compound, the MIC (Staphylococcus aureus [26]) was 16 µg/mL (≈ 35.5 µM), the Ki [27] was greater than 5 µM and the IC50 (A549) was greater than 20 µM. The Ki (Methionine--tRNA ligase [28]) was 1900 nM, the Ki [29] was 0.055 nM and the MIC (Staphylococcus aureus [30]) was 4 µg/mL (≈ 8.88 µM). For the same compound, the Ki (Methionine--tRNA ligase [31]) was 0.11 nM, the Ki (Methionine--tRNA ligase [32]) was 225 nM and the IC50 [33] was greater than 20 µM.
